“Also recorded” adds a separate entry of the source. Where a name gives a salt, the structure may show the parent alone.
Tests used:
[1] = Bidirectional transport across Caco-2 cell monolayers; assay type: in vitro ADME; conditions: human, Caco-2
Procedure, shortened: (§1)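 Monolayers of Caco-2 cells were grown on 0.4-μm polycarbonate Transwell inserts (2×10^5 cells/well) and used only after passing a TEER check. Free or TPGS-micelle test compound (2 μg/mL) was added apically or basolaterally and incubated 4 h at 37°C. Receiver fluid was assayed by HPLC. Verapamil was co-incubated 4 h. AP→BL transport was also run at 4°C. Papp = (dQ/dt)/(A·C0); ER = Papp(BL→AP)/Papp(AP→BL).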

Caco-2 cell monolayers = assay: as above; assay type: in vitro ADME; conditions: AP→BL, 4°C
Procedure, shortened: as §1

P-glycoprotein (P-gp) = assay: as above; assay type: in vitro ADME; conditions: human, Caco-2, with verapamil 100 µM
Procedure, shortened: as §1

[2] = In vitro release in simulated gastrointestinal fluids; assay type: physicochemical
[3] = test system: subcutaneous xenografts of MDA-MB-231 cells; assay: Oral treatment of subcutaneous TNBC xenografts in nude mice; assay type: in vivo, BALB/c nude mice
Procedure, shortened: (§2)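 Female BALB/c nude mice (4 weeks old) received MDA-MB-231 cells (1×10^6/mouse) subcutaneously in the right thigh. At 50–100 mm3 they were randomised to PBS, free or micelle-loaded test compound, given 0.25 mg/kg by oral gavage every two days on days 0–14. Tumor size and body weight were taken every two days to day 17, then organs and tumors went to pathology/TUNEL. TIR was derived from mean tumor size, dosed vs control.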

[4] = test system: orthotopic TNBC (MDA-MB-231 cells); assay: Oral treatment combined with surgery on orthotopic TNBC in nude mice; assay type: in vivo, BALB/c nude mice; conditions: after tumor resection surgery
Procedure, shortened: (§3)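 MDA-MB-231 cells (1×10^6/mouse) were injected into the second right mammary gland of nude mice. Caliper volume was V = (a×b2)/2. At 80–100 mm3, tumors were resected under isoflurane, leaving 5–10% residual. Twenty mice were split into four arms (surgery plus PBS, blank TPGS micelles, free or micelle-loaded test compound), dosed orally at equal volume every two days on days 0–14. Tumor size and body weight were followed every two days to day 17. Organs, including jejunum and lungs, and tumors were then taken for histology.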

[5] = oral, cited from earlier work
[6] = mice, oral administration; cited from earlier work
In vivo toxicity [7] = assay: In vivo toxicity; design: species or system BALB/c nude mice; conditions: 0.25 mg/kg oral
Procedure, shortened: as §2

In vivo toxicity [8] = assay: In vivo toxicity; design: species or system BALB/c nude mice; conditions: after tumor resection surgery, oral
Procedure, shortened: as §3

[9] = patients with advanced solid tumors

## O=C(CC1NCCCC1O)Cn1cnc2cc(Br)c(Cl)cc2c1=O (stereo not shown) [HF, Halofuginone hydrobromide]
[1]
  Papp A→B at 4 h, 2 μg/mL: 4.73 ± 0.28 ×10⁻⁶ cm/s
  Papp B→A at 4 h, 2 μg/mL: 8.72 ± 0.16 ×10⁻⁶ cm/s
  efflux ratio at 4 h, 2 μg/mL: 1.84
Caco-2 cell monolayers
  Papp at 4°C compared with 37°C: lower than those at 37 °C
P-glycoprotein (P-gp)
  Papp A→B at 4 h, 2 μg/mL: 6.25 ± 0.75 ×10⁻⁶ cm/s
  Papp B→A at 4 h, 2 μg/mL: 5.9 ± 0.1 ×10⁻⁶ cm/s
  efflux ratio at 4 h, 2 μg/mL: 0.94
[2]; simulated gastric fluids, from 0 to 8 hours
  cumulative release percentage (CRP) of HF: 53.25%
[2]; simulated gastric fluids, from 8 to 12 hours
  cumulative release percentage (CRP) of HF: 19.6%
[2]; simulated gastric fluids, within 24 hours
  cumulative release percentage (CRP) of HF: 80.03%
[2]; simulated intestinal fluids, from 0 to 8 hours
  cumulative release percentage (CRP) of HF: 54.39%
[2]; simulated intestinal fluids, from 8 to 12 hours
  cumulative release percentage (CRP) of HF: 18.17%
[2]; simulated intestinal fluids, within 24 hours
  cumulative release percentage (CRP) of HF: 82.61%
[3]; 0.25 mg/kg HF, oral gavage, every two days on days 0–14
  tumor inhibition rate (TIR): 47.55% ± 1.32
[3]; 0.25 mg/kg oral, 12 days after oral administration
  tumor size vs untreated mice: significant reduction in tumor size
[3]; 0.25 mg/kg oral, tumor sections
  tumor necrosis (H&E staining): larger necrotic area than those from the PBS group
[3]; 0.25 mg/kg oral, tumor tissues
  expression of Bcl-2, Bax and Caspase-3 in tumor (immunohistochemistry): markedly upregulated the expression of Bax and Caspase-3, and downregulated the expression of Bcl-2
[4]
  expression of Bcl-2, Bax and Caspase-3 in tumor (immunohistochemistry): regulated by HF and HTPM treatment
  lung metastasis (H&E, visual inspection): normal histological features without any tumors
  tumor growth vs PBS- and FTPM-treated groups: significant delay in tumor growth
  tumor necrosis (H&E staining): larger necrotic area than those from the PBS- and FTPM-treated groups
[4]; every two days on days 0–14
  tumor inhibition rate (TIR): 43.57% ± 1.15
[5]; [9]
  "acute" maximum tolerated dose (MTD): 3.5 mg/day
  dose-limiting toxicities (DLT): nausea, vomiting, and fatigue
[5]
  dose recommended for chronic administration in Phase II clinical studies: 0.5 mg/day
[6]
  detection in plasma and red blood cells: not detected in plasma and red blood cells
  persistence in kidneys, liver and lungs: up to 48 hours
In vivo toxicity [7]
  histology of jejunum / bleeding (H&E): jejunum hemorrhage
In vivo toxicity [7]; every two days on days 0–14
  body weight change: caused the loss of body weight
In vivo toxicity [8]
  body weight change: caused the loss of body weight; also recorded: significant loss of body weight
  histology of jejunum (H&E): jejunum bleeding; also recorded: jejunum congestion was found
